Measurements as given in ChEMBL document CHEMBL3108729, “Design, synthesis and anticonvulsant evaluation of N-(benzo[d]thiazol-2-ylcarbamoyl)-2-methyl-4-oxoquinazoline-3(4H)-carbothioamide derivatives: a hybrid pharmacophore approach” (Eur J Med Chem, 2013).

Assays:
Rattus norvegicus [1] = test: Anticonvulsant activity in Wistar rat assessed as inhibition of GABA-induced seizures measuring minimum GABA level per 100 mg whole brain required for 50 % inhibition at 100 mg/kg, ip as single dose measured after 2 hrs (reference value: 46.4 +/- 5.50 ug/100 mg brain); format: functional; settings: route intraperitoneal
Mus musculus [2] = test: Neurotoxicity in ip dosed albino mouse after 0.5 hrs by rotorod test; format: toxicity, organism-based; settings: in vivo
Outline: (§1)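 Swiss mice, four per dose, received 30, 100 or 300 mg/kg i.p. and were placed on a rotorod at 0.5 and 4 h. Neurotoxicity meant failure to keep balance for 1 min. The value reported is the minimum dose affecting half or more of the mice.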

Mus musculus [3] = test: Anticonvulsant activity in ip dosed albino mouse assessed as protection against AMPA-induced tonic phase of seizures after 30 mins; format: functional; settings: 0.5 h
Outline: (§2)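 Mice were dosed i.p. over 10–100 µmol/kg. After 30 min, AMPA was injected i.c.v. into a lateral ventricle under ether anaesthesia, at 9.7 nmol for clonus or 11.7 nmol for forelimb tonic extension. Mice were observed singly for 30 min. ED50 values with 95% confidence limits were derived from dose–response data.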

[4] = Neurotoxicity in po dosed albino rat after 0.5 hrs; format: toxicity, organism-based; settings: in vivo
Rattus norvegicus [5] = test: Anticonvulsant activity in po dosed albino rat assessed as protection against pentylenetetrazole-induced seizure after 0.5 hrs; format: functional
[6] = Protective index, ratio of TD50 for neurotoxicity to ED50 for protection against pentylenetetrazole-induced seizure in albino rat after 0.5 hrs; format: toxicity, organism-based; settings: in vivo, read-out: Ratio TD50/ED50
Outline: (§3)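 Rats received oral doses in groups of eight at the time of peak effect, with at least three points in the 10–90% range for seizure protection or minimal neurotoxicity. ED50, TD50 and 95% confidence intervals were computed by regression, and PI was calculated as TD50/ED50.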

Rattus norvegicus [7] = test: Anticonvulsant activity in Wistar rat assessed as inhibition of GABA-induced seizures measuring minimum GABA level per 100 mg whole brain required for 50 % inhibition at 30 mg/kg, po for 7 days (reference value: 51.5 +/- 2.60 ug/100 mg brain); format: functional
Outline: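 Adult Wistar rats in groups of six were dosed orally at 30 mg/kg for 7 days. Whole-brain GABA was then measured enzymatically in ethanol extracts as µg/100 mg tissue. Values are mean ± SEM of six rats versus control (Student's t test).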

[8] = Protective index, ratio of TD50 for neurotoxicity to ED50 for protection against maximal electroshock-induced seizure in albino rat after 0.5 hrs; format: toxicity, organism-based; settings: in vivo, read-out: Ratio TD50/ED50; outline: as §3
Mus musculus [9] = test: Anticonvulsant activity in ip dosed albino mouse assessed as protection against maximal electroshock-induced seizures after 4 hrs; format: functional; settings: read-out: MED
Mus musculus [10] = test: Anticonvulsant activity in ip dosed albino mouse assessed as protection against maximal electroshock-induced seizures after 0.5 hrs; format: functional; settings: read-out: MED
Rattus norvegicus [11] = test: Hepatotoxicity in albino rat assessed as change in SGPT level at 30 mg/kg, po for 14 days (reference value: 46.1+/-5.25 units/ml); format: toxicity, organism-based; design: dose 30 mg/kg, route oral; settings: in vivo, 336 h
Rattus norvegicus [12] = test: Anticonvulsant activity in po dosed albino rat assessed as protection against maximal electroshock-induced seizures after 0.5 hrs; format: functional
Mus musculus [13] = test: Anticonvulsant activity in ip dosed albino mouse assessed as protection against AMPA-induced clonic phase of seizures after 30 mins; format: functional; settings: 0.5 h; outline: as §2
Rattus norvegicus [14] = test: Hepatotoxicity in albino rat assessed as change in SGOT level at 30 mg/kg, po for 14 days (reference value: 74.2+/-5.95 units/ml); format: toxicity, organism-based; design: dose 30 mg/kg, route oral; settings: in vivo, 336 h
Mus musculus [15] = test: Neurotoxicity in albino mouse at 300 mg/kg, ip after 4 hrs by rotorod test; format: toxicity, organism-based; design: dose 300 mg/kg, route intraperitoneal; settings: in vivo; outline: as §1
Rattus norvegicus [16] = test: Anticonvulsant activity in po dosed albino rat assessed as protection against maximal electroshock-induced seizures after 4 hrs; format: functional
[17] = Protective index, ratio of TD50 for neurotoxicity to ED50 for protection against maximal electroshock-induced seizure in albino rat after 4 hrs; format: toxicity, organism-based; settings: in vivo, read-out: Ratio TD50/ED50; outline: as §3
[18] = Neurotoxicity in po dosed albino rat after 4 hrs; format: toxicity, organism-based; settings: in vivo
Mus musculus [19] = test: Anticonvulsant activity in ip dosed albino mouse assessed as protection against 6 Hz electroshock-induced seizures after 2 hrs; format: functional
Rattus norvegicus [20] = test: Anticonvulsant activity in po dosed albino rat assessed as protection against pentylenetetrazole-induced seizure after 4 hrs; format: functional
Mus musculus [21] = test: Neurotoxicity in ip dosed albino mouse after 4 hrs by rotorod test; format: toxicity, organism-based; settings: in vivo; outline: as §1
[22] = Protective index, ratio of TD50 for neurotoxicity to ED50 for protection against pentylenetetrazole-induced seizure in albino rat after 4 hrs; format: toxicity, organism-based; settings: in vivo, read-out: Ratio TD50/ED50; outline: as §3

Row | Structure (SMILES) | GABA level (Rattus norvegicus [1]) | MTC (Mus musculus [2]) | ED50 (Mus musculus [3]) | GABA level (Rattus norvegicus [7]) | minimal effective dose (Mus musculus [9]) | minimal effective dose (Mus musculus [10]) | Activity (Rattus norvegicus [11]) | ED50 (Mus musculus [13]) | Activity (Rattus norvegicus [14]) | further results
1 | Cc1nc2ccccc2c(=O)n1C(=S)NC(=O)Nc1nc2ccc(OC(F)(F)F)cc2s1 | 75.5 µg/100 mg brain | 300 mg/kg | 28.5 µmol/kg | 68.2 µg/100 mg brain | 30 mg/kg | 30 mg/kg | 44.7 U/ml | 37.9 µmol/kg | 72.4 U/ml | TD50 at 0.5 h [4]: > 2150 µmol/kg; ED50 (Rattus norvegicus [5]): 510 µmol/kg; selectivity ratio at 0.5 h [6]: > 4.2; selectivity ratio at 0.5 h [8]: > 26; ED50 (Rattus norvegicus [12]): 82.5 µmol/kg; Activity (Mus musculus [15]): Non-toxic
2 | Cc1nc2ccccc2c(=O)n1C(=S)NC(=O)Nc1nc2ccc(Cl)cc2s1 | 92.1 µg/100 mg brain | 300 mg/kg | 56.9 µmol/kg | 111 µg/100 mg brain | 100 mg/kg | 30 mg/kg | 48.5 U/ml | 70.3 µmol/kg | 71.2 U/ml | ED50 (Rattus norvegicus [16]): 142 µmol/kg; selectivity ratio at 4 h [17]: > 17; TD50 at 4 h [18]: > 2500 µmol/kg; ED50 (Mus musculus [19]): 1230 µmol/kg; ED50 (Rattus norvegicus [20]): 722 µmol/kg; MTC (Mus musculus [21]): 300 mg/kg; selectivity ratio at 4 h [22]: > 3.4
